In ChEMBL document CHEMBL2216753, “Novel 1,4-benzoxazine and 1,4-benzodioxine inhibitors of angiogenesis” (Eur J Med Chem, 2012):
pIC50, pKi: −log10 of the molar value. Active and inactive are the calls of the source. No cut-off for these calls is given here.

How the values were obtained:
[1] = Antiproliferative activity against human HMEC1 cells after 7 days by coulter counter method; type: functional, cell-based; settings: HMEC-1, 168 h
[2] = tested on: MCF7; assay: Antiproliferative activity against human MCF7 cells after 4 days by coulter counter method; type: functional, cell-based; settings: MCF7, 96 h
[3] = molecular target: Prothrombin (Homo sapiens, UniProt P00734); assay: Inhibition of thrombin
[4] = tested on: HeLa; assay: Cytotoxicity against human HeLa cells at 100 uM after 3 days by coulter counter method; type: cell-based; settings: 72 h
Summary of the method: (§1)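 Cells seeded at 10,000 cells per cm2; after 16 h, fresh medium with test compound added. Cells trypsinized and counted with a Coulter counter on day 4 (BAEC, HeLa, MCF-7) or day 7 (HMEC-1). Cytotoxicity (cell death) was judged after 3 days in culture. HMEC-1 grown in EGM-2 with supplements and growth factors.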

[5] = tested on: MCF7; assay: Cytotoxicity against human MCF7 cells at 100 uM after 3 days by coulter counter method; type: cell-based; settings: mcf7, 72 h; summary of the method: as §1
[6] = Antiproliferative activity against bovine BAEC cells after 4 days by coulter counter method; type: functional, cell-based; settings: Bos taurus, 96 h
[7] = Cytotoxicity against bovine BAEC cells at 100 uM after 3 days by coulter counter method; type: cell-based, Bos taurus; settings: cattle, 72 h; summary of the method: as §1
[8] = tested on: HeLa; assay: Antiproliferative activity against human HeLa cells after 4 days by coulter counter method; type: functional, cell-based; settings: 96 h
[9] = Cytotoxicity against human HMEC1 cells at 100 uM after 3 days by coulter counter method; type: cell-based; settings: hmec-1, 72 h; summary of the method: as §1
[10] = organism: Gallus gallus; assay: Antiangiogenic activity in chicken embryo chorioallantoic membrane model at 250 nmol/disc after 3 days; type: functional, tissue-based
[11] = tested on: HMEC-1; assay: Antiangiogenic activity in human HMEC1 cells assessed as inhibition of tube formation at 10 uM after 4 to 6 hrs by matrigel assay; type: functional, cell-based
Summary of the method: (§2)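 HMEC-1 (60,000 cells) seeded on matrigel (10 mg/mL) after 30 min gelling at 37 °C, in DMEM containing test compound; after 4–6 h cells photographed and tubes scored 0 (none) to 3 (maximal, like untreated control). Mean ± SD of 2–4 independent experiments; Student t test, p < 0.05 significant.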

[12] = tested on: HeLa; assay: Cytotoxicity against human HeLa cells at 30 uM after 3 days by coulter counter method; type: cell-based; settings: 72 h; summary of the method: as §1
[13] = Cytotoxicity against bovine BAEC cells at 30 uM after 3 days by coulter counter method; type: cell-based, Bos taurus; settings: cattle, 72 h; summary of the method: as §1
[14] = (§3) Antimigratory activity against mouse MAEC cell migration at 30 uM after 5 hrs by wound closure assay; type: functional
Summary of the method: (§4)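 Confluent MAEC monolayers wounded with a 1.0-mm wide micropipette tip, then incubated in fresh medium with test compound. Wounds photographed after 5 h and width calculated from digital images. Mean ± SD of 2–4 independent experiments; Student t test, p < 0.05 significant.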

[15] = tested on: HMEC-1; assay: Antiangiogenic activity in human HMEC1 cells assessed as inhibition of tube formation at 30 uM after 4 to 6 hrs by matrigel assay; type: functional, cell-based; summary of the method: as §2
[16] = Antimigratory activity against mouse MAEC cell migration at 10 uM after 5 hrs by wound closure assay; type: functional; summary of the method: as §4
[17] = tested on: MAEC; assay: Antimigratory activity against mouse MAEC cell migration after 5 hrs by wound closure assay; type: functional, cell-based; summary of the method: as §4
[18] = tested on: MCF7; assay: Cytotoxicity against human MCF7 cells at 30 uM after 3 days by coulter counter method; type: cell-based; settings: mcf7, 72 h; summary of the method: as §1
[19] = Cytotoxicity against human HMEC1 cells at 30 uM after 3 days by coulter counter method; type: cell-based; settings: hmec-1, 72 h; summary of the method: as §1
[20] = Antimigratory activity against mouse MAEC cell migration at 3 uM after 5 hrs by wound closure assay; type: functional; summary of the method: as §4
[21] = tested on: MAEC; assay: as §3; type: functional; summary of the method: as §4
[22] = tested on: HMEC-1; assay: Antiangiogenic activity in human HMEC1 cells assessed as inhibition of tube formation after 4 to 6 hrs by matrigel assay; type: functional, cell-based; summary of the method: as §2
[23] = molecular target: Vascular endothelial growth factor receptor 2 (Homo sapiens, UniProt P35968); assay: Inhibition of human recombinant VEGFR2 expressed in Sf9 insect cells assessed as inhibition of poly(Glu,Tyr) 4:1 substrate phosphorylation by radiometric assay
Summary of the method: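 Human recombinant GST-fusion VEGFR2 kinase, expressed in Sf9 cells and purified on GSH-agarose, with poly(Glu,Tyr) 4:1 as substrate; phosphorylation read radiometrically. Racemic trifluoroacetate salts tested at 10 concentrations (1 × 10−4 M to 3 × 10−9 M) to give IC50, run in singlicate by a contract lab.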

[24] = tested on: HMEC-1; assay: Antiangiogenic activity in human HMEC1 cells assessed as inhibition of tube formation at 100 uM after 4 to 6 hrs by matrigel assay; type: functional, cell-based; summary of the method: as §2

Chain of Vascular endothelial growth factor receptor 2 (P35968 whole entry, the tested form may be a part): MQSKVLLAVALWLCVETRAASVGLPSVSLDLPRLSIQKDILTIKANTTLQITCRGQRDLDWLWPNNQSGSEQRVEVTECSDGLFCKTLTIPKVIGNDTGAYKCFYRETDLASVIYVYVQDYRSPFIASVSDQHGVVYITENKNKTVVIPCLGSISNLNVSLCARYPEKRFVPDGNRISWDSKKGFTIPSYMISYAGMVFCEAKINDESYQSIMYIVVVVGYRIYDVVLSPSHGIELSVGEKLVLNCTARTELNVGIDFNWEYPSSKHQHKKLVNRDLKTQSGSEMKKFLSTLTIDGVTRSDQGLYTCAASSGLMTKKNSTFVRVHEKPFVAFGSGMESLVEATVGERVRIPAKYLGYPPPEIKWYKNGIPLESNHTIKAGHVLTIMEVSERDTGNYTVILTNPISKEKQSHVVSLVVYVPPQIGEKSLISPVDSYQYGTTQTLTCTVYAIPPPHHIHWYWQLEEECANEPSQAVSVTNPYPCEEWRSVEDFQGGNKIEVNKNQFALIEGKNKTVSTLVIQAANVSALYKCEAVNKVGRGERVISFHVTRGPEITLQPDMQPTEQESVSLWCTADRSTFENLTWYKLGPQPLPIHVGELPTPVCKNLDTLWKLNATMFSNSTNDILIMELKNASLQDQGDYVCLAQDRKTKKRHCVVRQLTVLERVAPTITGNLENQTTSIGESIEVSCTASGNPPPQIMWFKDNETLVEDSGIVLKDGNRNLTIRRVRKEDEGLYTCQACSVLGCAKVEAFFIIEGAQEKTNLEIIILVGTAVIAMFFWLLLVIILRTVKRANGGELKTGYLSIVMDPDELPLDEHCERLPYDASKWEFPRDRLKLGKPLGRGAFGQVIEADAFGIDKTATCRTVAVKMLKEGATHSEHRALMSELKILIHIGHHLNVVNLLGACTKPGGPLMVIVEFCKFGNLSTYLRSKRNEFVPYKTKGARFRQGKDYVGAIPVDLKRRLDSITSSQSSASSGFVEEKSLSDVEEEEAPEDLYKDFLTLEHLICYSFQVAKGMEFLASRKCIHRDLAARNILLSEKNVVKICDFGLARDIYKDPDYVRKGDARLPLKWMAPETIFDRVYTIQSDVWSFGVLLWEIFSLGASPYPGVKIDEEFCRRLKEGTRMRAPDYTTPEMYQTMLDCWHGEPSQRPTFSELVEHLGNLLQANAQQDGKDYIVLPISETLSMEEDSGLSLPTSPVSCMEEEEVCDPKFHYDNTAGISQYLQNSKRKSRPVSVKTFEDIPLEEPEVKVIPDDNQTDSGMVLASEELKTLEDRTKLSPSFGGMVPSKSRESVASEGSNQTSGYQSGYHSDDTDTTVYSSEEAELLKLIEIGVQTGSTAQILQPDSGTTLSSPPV

Row | Structure (SMILES) | pIC50 [1] | pIC50 [2] | Activity [4] | Activity [5] | pIC50 [6] | Activity [7] | pIC50 [8] | Activity [9] | inhibition [10] | inhibition [11] | Activity [12] | Activity [13] | inhibition [15] | inhibition at 10 µM [16] [%] | inhibition [17] | Activity [18] | Activity [19] | inhibition [21] | other results
1 | CCOC(=O)C(=O)N(Cc1ccccc1)c1ccc2c(c1)OC[C@H](COc1ccc(C(=N)N)cc1)O2 | 4.62 | 5.02 | Non-toxic | Non-toxic | 4.92 | Non-toxic | 4.72 | Non-toxic | Active | – | – | – | – | – | – | – | – | – | pKi [3]: 7.74
2 | CCOC(=O)CN(Cc1ccc(F)cc1)c1ccc2c(c1)OC(C)(COc1ccc(C(=N)N)cc1)CN2C (stereo not drawn) | 5.54 | 5.28 | Toxic | Toxic | 5.54 | Toxic | 5.40 | Toxic | Active | inactive | Toxic | Toxic | Active | 78 | Dose-dependent effect | Toxic | Toxic | – | inhibition at 30 µM [14]: 95%; inhibition at 3 µM [20]: 41%
3 | CCOC(=O)C(=O)N(Cc1cc(F)cc(F)c1)c1ccc2c(c1)OC(C)(COc1ccc(C(=N)N)cc1)CN2C (stereo not drawn) | 5.17 | 5.54 | Toxic | Toxic | 5.34 | Toxic | 5.18 | Toxic | Active | – | Non-toxic | Non-toxic | – | 50 | Dose-dependent effect | Non-toxic | Non-toxic | Active | inhibition [22]: Dose-dependent effect; inhibition at 3 µM [20]: > 40%
4 | CN1CC(C)(COc2ccc(C(=N)N)cc2)Oc2ccc(N(CC(=O)O)Cc3cc(F)cc(F)c3)cc21 (racemic) [listing 1 of 2 here] | – | – | – | – | – | – | – | – | – | – | – | – | – | – | – | – | – | – | pIC50 [23]: 4.65
5 | CCOC(=O)C(=O)N(Cc1cccc(F)c1)c1ccc2c(c1)N(C)CC(C)(COc1ccc(C(=N)N)cc1)O2 (racemic) | – | – | – | – | – | – | – | – | – | – | – | – | – | – | – | – | – | – | pIC50 [23]: 4.10
6 | CCOC(=O)CN(Cc1cccc(F)c1)c1ccc2c(c1)OC(C)(COc1ccc(C(=N)N)cc1)CN2C (stereo not drawn) | 5.59 | 5.41 | Toxic | Toxic | 5.39 | Toxic | 5.35 | Toxic | Active | inactive | Toxic | Toxic | Active | 50 | Dose-dependent effect | Toxic | Toxic | Active | –
7 | CCOC(=O)C(=O)N(Cc1cc(F)cc(F)c1)c1ccc2c(c1)OC(C)(CO)CN2C (stereo not drawn) | 4.05 | 4.35 | Toxic | Toxic | 4.22 | Toxic | 4.36 | Toxic | – | inactive | – | – | Active | > 40 | Dose-dependent effect | – | – | – | inhibition [24]: Active; inhibition at 30 µM [14]: > 80%; inhibition [22]: Active
8 | CCOC(=O)CN(Cc1cc(F)cc(F)c1)c1ccc2c(c1)OC(C)(COc1ccc(C(=N)N)cc1)CN2C (stereo not drawn) | 5.74 | 5.46 | Toxic | Toxic | 5.39 | Toxic | 5.31 | Toxic | Active | inactive | Toxic | Toxic | Active | 50 | Dose-dependent effect | Toxic | Toxic | Active | –
9 | CCOC(=O)C(=O)N(Cc1ccccc1)c1ccc2c(c1)OC(C)(CO)CN2C (stereo not drawn) | < 4.00 | < 4.00 | Toxic | Toxic | < 4.00 | Toxic | < 4.00 | Toxic | – | inactive | – | – | Active | > 40 | Dose-dependent effect | – | – | – | inhibition [24]: Active; inhibition at 30 µM [14]: > 80%; inhibition [22]: Active
10 | CCOC(=O)CN(Cc1ccc(F)c(F)c1)c1ccc2c(c1)OC(C)(COc1ccc(C(=N)N)cc1)CN2C (stereo not drawn) | 5.60 | 5.40 | Toxic | Toxic | 5.40 | Toxic | 5.39 | Toxic | Active | inactive | Toxic | Toxic | Active | 50 | Dose-dependent effect | Toxic | Toxic | Active | –
11 | CCOC(=O)C(=O)N(Cc1cccc(F)c1)c1ccc2c(c1)N(C)CC(C)(COc1ccc(C(=N)N)cc1)O2 (stereo not drawn) | 5.11 | 5.19 | Toxic | Toxic | 4.74 | Toxic | 4.70 | Toxic | – | – | Non-toxic | Non-toxic | – | 50 | – | Non-toxic | Non-toxic | – | inhibition at 3 µM [20]: > 40%
12 | CCOC(=O)CN(Cc1ccc(F)c(F)c1)c1ccc2c(c1)N(C)CC(C)(COc1ccc(C(=N)N)cc1)O2 (stereo not drawn) | 5.38 | 5.41 | Toxic | Toxic | 5.39 | Toxic | 5.32 | Toxic | Active | inactive | Toxic | Toxic | Active | 50 | Dose-dependent effect | Toxic | Toxic | Active | –
13 | CCOC(=O)CN(Cc1ccc(F)cc1)c1ccc2c(c1)N(C)CC(C)(COc1ccc(C(=N)N)cc1)O2 (stereo not drawn) | 5.22 | 5.39 | Toxic | Toxic | 5.42 | Toxic | 5.32 | Toxic | Active | inactive | Toxic | Toxic | Active | 50 | Dose-dependent effect | Toxic | Toxic | Active | –
14 | CN1CC(C)(COc2ccc(C(=N)N)cc2)Oc2ccc(N(CC(=O)O)Cc3cc(F)cc(F)c3)cc21 (racemic) [listing 2 of 2 here] | – | – | – | – | – | – | – | – | – | – | – | – | – | – | – | – | – | – | inhibition [23]: Dose-dependent effect
15 | CCOC(=O)CN(Cc1cccc(F)c1)c1ccc2c(c1)N(C)CC(C)(COc1ccc(C(=N)N)cc1)O2 (stereo not drawn) | 5.22 | 5.38 | Toxic | Toxic | 5.41 | Toxic | 5.34 | Toxic | Active | inactive | Toxic | Toxic | Active | 50 | Dose-dependent effect | Toxic | Toxic | Active | inhibition at 3 µM [20]: > 40%
